ChEMBL document CHEMBL2203116, “Synthesis and evaluation of novel carbon-11 labeled oxopurine analogues for positron emission tomography imaging of translocator protein (18 kDa) in peripheral organs” (J Med Chem, 2011)
Values belong to the compound of their own block, whether it stands above or below them.

What was measured:
[1] = test system: Liver; experiment: Drug uptake in Sprague-Dawley rat liver at 0.13 nmol, iv up to 30 mins by PET scanning; format: ADME, organism-based; conditions: in vivo, 0.5 h
How it was run: (§1)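 Male Sprague-Dawley rats (6–8 weeks old), isoflurane-anesthetized, prone. ROIs on lung, heart, kidney, liver, small intestine and cardiac blood pool. Uptake decay-corrected to injection time and expressed as SUV (body-weight normalized). n = 4, mean ± SD.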

[2] = test system: Liver; experiment: Drug uptake in Sprague-Dawley rat liver at 0.13 nmol, iv after 2 mins by PET scanning; format: ADME, organism-based; conditions: in vivo; how it was run: as §1
[3] = test system: Liver; experiment: Drug uptake in Sprague-Dawley rat liver at 0.13 nmol, iv pretreated with unlabeled (R)-PK11195 measured after 27.5 mins by PET scanning relative to control; format: ADME, organism-based; conditions: in vivo
How it was run: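 Male Sprague-Dawley rats, 6-8 weeks old, under isoflurane, prone. An unlabeled TSPO blocking ligand (3.0 mg/kg) was injected 1 min before the iv radioligand (16-18 MBq/200 μL). A liver ROI was decay-corrected and expressed as SUV normalized to injected activity and body weight. The 27.5-min value was compared with unblocked controls; n = 4.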

[4] = test system: Heart; experiment: Drug uptake in Sprague-Dawley rat heart at 0.13 nmol, iv up to 30 mins by PET scanning; format: ADME, organism-based; conditions: in vivo, 0.5 h
How it was run: (§2)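 Isoflurane-anesthetized male Sprague-Dawley rats lay prone and received an iv bolus of [11C]radioligand in 200 μL. 3D list-mode emission scans ran 30 min from injection. Regions of interest were drawn on the organs and cardiac blood pool. Uptake was decay-corrected to injection time and expressed as SUV (normalized to injected radioactivity and body weight). Values are mean of n = 4.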

[5] = test system: Kidney; experiment: Drug uptake in Sprague-Dawley rat kidney at 0.13 nmol, iv after 27.5 mins by PET scanning; format: ADME, organism-based; conditions: in vivo; how it was run: as §2
[6] = test system: Lung; experiment: Drug uptake in Sprague-Dawley rat lung at 0.13 nmol, iv after 27.5 mins by PET scanning; format: ADME, organism-based; conditions: in vivo; how it was run: as §1
[7] = test system: Lung; experiment: Drug uptake in Sprague-Dawley rat lung at 0.13 nmol, iv up to 30 mins by PET scanning; format: ADME, organism-based; conditions: in vivo, 0.5 h; how it was run: as §1
[8] = test system: Lung; experiment: Drug uptake in Sprague-Dawley rat lung at 0.13 nmol, iv pretreated with unlabeled (R)-PK11195 by PET scanning; format: ADME, organism-based; conditions: in vivo; how it was run: as §1
[9] = test system: Blood; experiment: Drug uptake in Sprague-Dawley rat cardiac blood pool at 0.13 nmol, iv up to 30 mins by PET scanning; format: ADME, organism-based; conditions: in vivo, 0.5 h; how it was run: as §2
[10] = test system: Intestine; experiment: Drug uptake in Sprague-Dawley rat small intestine at 0.13 nmol, iv up to 30 mins by PET scanning; format: ADME, organism-based; conditions: in vivo, 0.5 h; how it was run: as §1
[11] = test system: Kidney; experiment: Drug uptake in Sprague-Dawley rat kidney at 0.13 nmol, iv up to 30 mins by PET scanning; format: ADME, organism-based; conditions: in vivo, 0.5 h; how it was run: as §1
[12] = test system: Lung; experiment: Drug uptake in Sprague-Dawley rat lung at 0.13 nmol, iv after 2 mins by PET scanning; format: ADME, organism-based; conditions: in vivo; how it was run: as §1
[13] = test system: Kidney; experiment: Drug uptake in Sprague-Dawley rat kidney at 0.13 nmol, iv after 2 mins by PET scanning; format: ADME, organism-based; conditions: in vivo; how it was run: as §2
[14] = test system: Heart; experiment: Drug uptake in Sprague-Dawley rat heart at 0.13 nmol, iv pretreated with unlabeled AC-5216 by PET scanning; format: ADME, organism-based; conditions: in vivo
How it was run: (§3)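 Isoflurane-anesthetized Sprague-Dawley rats underwent 30-min PET after iv [11C]radioligand, with unlabeled blocker given iv 1 min before tracer. Blockers were (R)-PK11195 at 3.0 mg/kg or AC-5216 at 1.0 mg/kg in 300 μL saline with 10% ethanol and 5% polysorbate 80. Regional uptake was decay-corrected SUV (n = 4).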

[15] = test system: Blood; experiment: Drug uptake in Sprague-Dawley rat cardiac blood pool at 0.13 nmol, iv after 27.5 mins by PET scanning; format: ADME, organism-based; conditions: in vivo; how it was run: as §2
[16] = test system: Blood; experiment: Drug uptake in Sprague-Dawley rat cardiac blood pool at 0.13 nmol, iv after 2 mins by PET scanning; format: ADME, organism-based; conditions: in vivo; how it was run: as §2
[17] = test system: Heart; experiment: Drug uptake in Sprague-Dawley rat heart at 0.13 nmol, iv after 2 mins by PET scanning; format: ADME, organism-based; conditions: in vivo; how it was run: as §2
[18] = test system: Lung; experiment: Drug uptake in Sprague-Dawley rat lung at 0.13 nmol, iv pretreated with unlabeled AC-5216 by PET scanning; format: ADME, organism-based; conditions: in vivo; how it was run: as §1
[19] = test system: Heart; experiment: Drug uptake in Sprague-Dawley rat heart at 0.13 nmol, iv after 27.5 mins by PET scanning; format: ADME, organism-based; conditions: in vivo; how it was run: as §2
[20] = test system: Liver; experiment: Drug uptake in Sprague-Dawley rat liver at 0.13 nmol, iv pretreated with unlabeled AC-5216 measured after 27.5 mins by PET scanning relative to control; format: ADME, organism-based; conditions: in vivo
How it was run: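 Male Sprague-Dawley rats, 6-8 weeks, isoflurane-anesthetized. A blocking TSPO ligand (1.0 mg/kg, in 300 μL saline with 10% ethanol and 5% polysorbate 80) was injected 1 min before iv radioligand (16-18 MBq/200 μL). Liver ROI as decay-corrected SUV (injected activity, body weight), 27.5-min value versus controls; n = 4.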

[21] = test system: Liver; experiment: Drug uptake in Sprague-Dawley rat liver at 0.13 nmol, iv after 27.5 mins by PET scanning; format: ADME, organism-based; conditions: in vivo; how it was run: as §1
[22] = test system: Kidney; experiment: Drug uptake in Sprague-Dawley rat kidney at 0.13 nmol, iv pretreated with unlabeled AC-5216 by PET scanning; format: ADME, organism-based; conditions: in vivo; how it was run: as §1
[23] = test system: Heart; experiment: Drug uptake in Sprague-Dawley rat heart at 0.13 nmol, iv pretreated with unlabeled (R)-PK11195 by PET scanning; format: ADME, organism-based; conditions: in vivo; how it was run: as §3
[24] = test system: Kidney; experiment: Drug uptake in Sprague-Dawley rat kidney at 0.13 nmol, iv pretreated with unlabeled (R)-PK11195 by PET scanning; format: ADME, organism-based; conditions: in vivo; how it was run: as §3
[25] = Lipophilicity, log D of the compound in octanol-phosphate buffer at pH 7.4 by shake flask method; format: physicochemical
How it was run: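 Radioligand (~200000 cpm) shaken with n-octanol (3.0 g) and 0.1 M sodium phosphate buffer pH 7.4 (3.0 g). Vortexed 3 min at room temperature, centrifuged 3500 rpm for 5 min. Phases weighed and counted; organic layer repartitioned until consistent. LogD = log of the cpm/g octanol to cpm/g buffer ratio. Triplicate.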

[26] = target: Translocator protein (Rattus norvegicus, UniProt P16257); experiment: Displacement of [11C]-PK-11195 from TPSO in Sprague-Dawley rat brain homogenate after 30 mins by gamma counting; format: tissue-based
Chain of Translocator protein (P16257 whole entry, looked up): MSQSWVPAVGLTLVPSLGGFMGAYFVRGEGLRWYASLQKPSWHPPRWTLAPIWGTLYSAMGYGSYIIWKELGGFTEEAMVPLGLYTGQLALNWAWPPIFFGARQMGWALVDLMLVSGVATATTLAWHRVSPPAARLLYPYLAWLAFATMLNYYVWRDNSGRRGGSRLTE

Structure (SMILES): CN(Cc1cccnc1)C(=O)Cn1c(=O)n([11CH3])c2cnc(-c3ccccc3)nc21
Drug uptake [1]: Active | SUV [2]: 1.6 | fold change (FC) [3]: 1.5 | Drug uptake [4]: Active | SUV [5]: 1 | SUV [6]: 0.5 | Drug uptake [7]: Active | Drug uptake [8]: Not Active | Drug uptake [9]: Active | Drug uptake [10]: Active | Drug uptake [11]: Active | SUV [12]: 3.4 | SUV [13]: 3.3 | Drug uptake [14]: Not Active | SUV [15]: 0.4 | SUV [16]: 3 | SUV [17]: 4.6 | Drug uptake [18]: Not Active | SUV [19]: 0.9 | fold change (FC) [20]: 1.5 | SUV [21]: 0.5 | Drug uptake [22]: Not Active | Drug uptake [23]: Not Active | Drug uptake [24]: Not Active

Structure (SMILES): CCN(Cc1ccncc1)C(=O)Cn1c(=O)n(C)c2cnc(-c3ccccc3)nc21
logD [25]: 2.03 | Ki [26]: 5.1 nM

Structure (SMILES): CCN(Cc1cccnc1)C(=O)Cn1c(=O)n(C)c2cnc(-c3ccccc3)nc21
logD [25]: 2.17 | Ki [26]: 13.2 nM

Further lines, results first:

logD [25]: 3.74
Structure (SMILES): CC[C@@H](C)N(C)C(=O)c1cc2ccccc2c(-c2ccccc2Cl)n1 [(R)PK-11195]

logD [25]: 3.48 | Ki [26]: 0.6 nM
Structure (SMILES): CCN(Cc1ccccc1)C(=O)Cn1c(=O)n(C)c2cnc(-c3ccccc3)nc21
